CYP2C9 inhib: blockers of cytochrome P450 2C9 activity – biochemical, luminescence, ADME assay, primary screen; CYP2C9 Supersomes, luciferin-H conversion; P11712; inhibition, % at 5 µM; hit rate 20% among 96,000; AID 777, 2007;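 active = blocking of liver enzyme CYP2C9 beyond about 50% at 5 µM, limit read from the data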
CYP2C19 act: human CYP2C19 activators, primary screen, biochemical, luminescence; Cytochrome P450 2C19 (Homo sapiens), P33261; recombinant CYP2C19, luciferin-H EGE luminescence; hits give high values; 0 = fully inhibited enzyme, 1 = untreated enzyme; activation factor at 5 µM; 96,000 tested, under 10 active;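 active = activation factor of at least 2 at 5 µM in the primary screen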
Target sequence (P33261 whole entry, looked up): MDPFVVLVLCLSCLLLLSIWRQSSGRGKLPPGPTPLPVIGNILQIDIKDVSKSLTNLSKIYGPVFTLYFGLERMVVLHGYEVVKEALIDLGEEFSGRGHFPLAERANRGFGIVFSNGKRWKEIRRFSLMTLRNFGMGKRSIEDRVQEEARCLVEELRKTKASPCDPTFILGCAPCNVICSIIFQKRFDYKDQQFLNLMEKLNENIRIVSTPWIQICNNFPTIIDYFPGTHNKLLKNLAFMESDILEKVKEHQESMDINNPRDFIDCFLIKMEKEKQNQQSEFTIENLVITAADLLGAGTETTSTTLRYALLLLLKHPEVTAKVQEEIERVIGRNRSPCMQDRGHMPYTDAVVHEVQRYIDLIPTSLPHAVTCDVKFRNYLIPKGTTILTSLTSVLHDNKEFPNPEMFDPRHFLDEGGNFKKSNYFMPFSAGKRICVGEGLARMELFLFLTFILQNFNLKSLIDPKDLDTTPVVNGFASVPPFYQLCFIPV
Ecoli WT expand: growth inhibitors of wild-type E. coli, primary screen, strain BW25113, expanded library, OD600 | OD600 absorbance | growth inhibition, % at 100 µM | hit rate 0.15% among 98,000 | AID 710, 2007;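 active = growth inhibition above about 50% at one test dose, limit read from the data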;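 also: growth measured after 20 h incubation at 37 °C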
CYP2C19 inhib: blockers of cytochrome P450 2C19 activity – biochemical, luminescence, ADME assay, primary screen. CYP2C19 Supersomes, luciferin-H EGE luminescence, 30 min. inhibition, % at 5 µM. hit rate 21% among 96,000. AID 778, 2007;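 active = CYP2C19 inhibition above a set limit at 5 µM in the primary screen, cut at about 50% in these data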
CYP2C9 act: human CYP2C9 activators, primary screen, biochemical, luminescence. Cytochrome P450 2C9 (Homo sapiens), P11712. recombinant CYP2C9, luciferin-H conversion; hits give high values; factor 1 = untreated enzyme, 0 = blocked. activation factor at 5 µM. hit rate 1.4% among 96,000. AID 1024, 2008;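 active = activation factor of 2 or more for CYP2C9 at a 5 µM dose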
tolC growth inh: growth inhibitors of E. coli tolC mutant, primary screen, strain BW25113 ΔtolC::kan, 384-well; OD615; growth inhibition, % at 10 µM (by protocol); hit rate 2.2% among 65,000; AID 573, 2007;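 active = growth inhibition at or above a cutoff equal to the mean over every tested compound plus 3 SD, cut at about 60% in these data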;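 also: growth measured after 20 h incubation at 37 °C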
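Assay system: tolC-deleted E. coli BW25113. Medium: kanamycin-containing LB broth (50 µg/mL). Dosing: 10 µM final, single dose. Timing: bacterial growth with compound for 20 h at 37 °C. Detection: A615 absorbance measurement. Read-out basis: growth inhibition in percent.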
Of the large screens only hits and unclear results are named; the others gave an inactive call. A selection: hits, their analogues and other compounds. The true share with any hit is near 29%.

COc1ccc(C)cc1NC(=O)CSc1nnc(CC(=O)Nc2ccccc2C)n1C	CYP2C19 inhib 66 (no result: tolC growth inh)
O=C(Nc1cccnc1)C1COc2ccccc2O1 (stereo unspecified)	CYP2C19 inhib 62.0 (no result: tolC growth inh)
CC(=O)c1c(C)nc2ccc(Br)cc2c1C(=O)O	none
Nc1nnnn1N=C1CCCCC1	none
O=C(NCCc1ccccc1)C1CCCN(S(=O)(=O)c2cnc[nH]2)C1 (stereo unspecified)	CYP2C9 inhib 59, CYP2C19 inhib 85
CC1(C)OC(=O)C(=CNCC(=O)NCC(=O)O)C(=O)O1	none
CCOCCOc1nc2c(c(=O)n(C)c(=O)n2C)n1Cc1ccc(C)cc1	none (no result: CYP2C9 inhib, CYP2C19 act, Ecoli WT expand, CYP2C19 inhib, CYP2C9 act)
CCn1c(SCC(=O)Nc2ccccc2C)nnc1-c1ccccc1O	CYP2C9 inhib 51.3, CYP2C19 inhib 56.7
CC1Cc2ccccc2N1c1ncnc2c1nnn2Cc1ccccc1 (stereo unspecified)	CYP2C9 inhib 65
CCOc1ccc(N(CC(=O)N2CCCC2)S(=O)(=O)c2c(C)noc2C)cc1	none
Cc1ccc(CNC(=O)c2ccc(CNc3c(N4CCCC4)c(=O)c3=O)cc2)cc1	CYP2C9 inhib 51.3, CYP2C19 inhib 80.0 (no result: tolC growth inh)
Brc1ccc(-c2nc(-c3ccccn3)no2)o1	CYP2C19 inhib 62
COc1ccc(C(=O)n2nc(-c3ccccc3)nc2N)cc1OC	none
CC(C)Sc1nnc(-c2c[nH]c3ccccc23)n1C	CYP2C19 inhib 68
CCc1ccc(NC(=O)CSC2=C(C#N)C(c3ccco3)C3=C(CCCC3=O)N2)cc1 (stereo unspecified)	none
O=C(CCc1nc2ccccc2[nH]1)N1CCN(C(=O)c2ccco2)CC1	none (no result: CYP2C9 inhib, CYP2C19 act, Ecoli WT expand, CYP2C19 inhib, CYP2C9 act)
CCOc1ccccc1NC(=O)CSc1ncnc2c1oc1ccccc12	CYP2C9 inhib 85
CCN1CCN(CC(=O)Nc2cccc(C)c2C)C(=O)C1=O	none
CC(Oc1ccc(F)cc1)C(=O)Nc1ccc2ccccc2c1 (stereo unspecified)	none (no result: tolC growth inh)
NS(=O)(=O)c1ccc(NC(=O)C2COc3ccccc3O2)cc1 (stereo unspecified)	none (no result: tolC growth inh)
COc1ccccc1OCCCc1c(C)n[nH]c1C	CYP2C19 inhib 66.7
CCn1c(C(C)NC(=O)Cc2ccccc2)nc2ccccc21 (stereo unspecified)	none
O=C1NC(c2ccccc2)=C(c2ccc3ccccc3n2)C(c2ccncc2)N1 (stereo unspecified)	CYP2C9 inhib 89, CYP2C19 inhib 83 (no result: tolC growth inh)
Nc1c(-c2ccc(Cl)cc2)cnn1-c1cccc(C(F)(F)F)c1	none (no result: tolC growth inh)
Cn1nc(-c2ccc(OCC(=O)Nc3cccnc3)cc2)c2ccccc2c1=O	CYP2C9 inhib 70.9
COc1ccc(CNC(=O)C2CCCN2C(=O)NC2CCCCC2)cc1 (stereo unspecified)	none
CCOC(=O)n1c(=O)n(Cc2ccccc2Cl)c2ccccc21	CYP2C19 inhib 85 (no result: tolC growth inh)
Cc1ccc(C(=O)NNC(=O)C2CCN(c3nccc(C)n3)CC2)cc1	CYP2C9 inhib 50 (no result: tolC growth inh)
O=S(=O)(NC1CCCC1)c1ccc(S(=O)(=O)NC2CCCC2)cc1	CYP2C9 inhib 86.1, CYP2C19 inhib 98.3
CC(=O)Nc1ccc(S(=O)(=O)NNC(=O)COc2ccc(C(C)(C)C)cc2)cc1	none (no result: tolC growth inh)
CCCCCc1ccc(CC(=O)Nn2c(C)nc3ccccc3c2=O)cc1	CYP2C9 inhib 95, CYP2C19 inhib 60 (no result: tolC growth inh)
CCN1C2=C(C(=O)CCC2)C(c2ccc(O)cc2)C2=C1CCCC2=O	none
Cc1ccc(S(=O)(=O)N2CCC[C@H]2C(=O)OC(C)C(=O)Nc2ncc(Cl)cc2Cl)cc1 (stereo partly specified)	CYP2C19 inhib 71 (no result: tolC growth inh)
CC1Cc2ccccc2N1C(=O)CSc1nnnn1Cc1ccccc1 (stereo unspecified)	CYP2C9 inhib 84, CYP2C19 inhib 90
CSC1=NC2C(N1)N(C)C(=O)N2C (stereo unspecified)	none (no result: tolC growth inh)
NC(=O)C1(N2CCCCC2)CCN(CC(=O)Nc2ccccc2-c2ccccc2)CC1	none
COC(=O)c1cccc(-n2nnnc2SCC(=O)Nc2nc3c(s2)CCCC3)c1	CYP2C19 inhib 53, tolC growth inh 84
Cc1cccc(N2CN=c3s/c(=C\c4ccncc4)c(=O)n3C2)c1	CYP2C19 inhib 59.1
CCN(CC)C(=O)Oc1ccc(NC(C)=O)cc1	none
CCOC(=O)c1c(C)n(C)c2ccc(OC)c(NC(=O)CN3CCN(C4CCCCC4)CC3)c12	none (no result: tolC growth inh)
CCC(CC)C(=O)NCCc1cc2cc(C)c(C)cc2[nH]c1=O	CYP2C9 inhib 63
CCc1nc(C)cn1S(=O)(=O)c1cc(Cl)c(OC)cc1Cl	none (no result: tolC growth inh)
COc1ccc2c(c1)c1ncn(CCN3CCCC3)c(=O)c1n2C	none
O=C1C(Cl)=C(NCCCN2CCOCC2)C(=O)N1CCc1ccccc1	CYP2C9 inhib 77.7
Cc1ccc(Sc2oc(/C=N/n3cnnc3)cc2Br)cc1	CYP2C19 inhib 100
c1ccc(-c2nnc(-c3c[nH]c4ccccc34)nc2-c2ccccc2)cc1	CYP2C9 inhib 99 (no result: tolC growth inh)
CCn1c(=O)c([N+](=O)[O-])c(NCCc2ccccc2)c2ccccc21	none (no result: tolC growth inh)
CCOc1nc(N2CCCCC2)nc(-n2cc(-c3ccccc3)nn2)n1	none (no result: tolC growth inh)
Cc1ccc(Cl)cc1N1CCN(Cc2nnnn2C2CCCCC2)CC1	CYP2C9 inhib 57.6
O=C(Nc1cccc2nsnc12)c1ccc(-c2cccc(Cl)c2)o1	none (no result: tolC growth inh)
O=C(NCCc1ccccn1)c1ccc(S(=O)(=O)N2CCCCCC2)cc1	none
O=C1CC(C(=O)Nc2cccc3ccccc23)C2(CCCC2)O1 (stereo unspecified)	none (no result: tolC growth inh)
CC(C)NC(=O)CSc1nnc(-c2ccc(C(C)(C)C)cc2)n1C	none (no result: CYP2C9 inhib, CYP2C19 act, CYP2C19 inhib, CYP2C9 act)
CCCOc1c(Cl)cc(/C=N/O)cc1OCC	none (no result: tolC growth inh)
COc1cccc(C(=O)NCC(c2cccnc2)N2CCN(c3ccccc3OC)CC2)c1 (stereo unspecified)	none (no result: CYP2C9 inhib, CYP2C19 act, CYP2C19 inhib, CYP2C9 act)
Cc1ccc2nc(N3CCN(C)CC3)c(C#N)cc2c1	none
COc1ccccc1N1CCN(S(=O)(=O)/C=C/c2ccccc2)CC1	CYP2C9 inhib 66, CYP2C19 inhib 100 (no result: tolC growth inh)
CCC1(C)OC(=O)N2CCc3c(C)[nH]c4c(C)ccc(c34)C21C (stereo unspecified)	CYP2C9 inhib 69.9, CYP2C19 inhib 69.3
O=C(Nc1cc2c3c(c1)C1CCCC1CN3CC1CCCC21)c1ccccc1 (stereo unspecified)	CYP2C9 inhib 81.0 (no result: tolC growth inh)
CCc1nc(C)cn1S(=O)(=O)c1cc(Br)c(C)cc1OC	CYP2C9 inhib 58, CYP2C19 inhib 61
CC(C)C(=O)NCCSc1c[nH]c2ccccc12	none (no result: tolC growth inh)
O=C1CC(Cc2ccccc2)C(=O)N1CCCn1ccnc1 (stereo unspecified)	CYP2C9 inhib 68.6, CYP2C19 inhib 100.3 (no result: tolC growth inh)
COCCNC(=O)CN(c1cc(C(F)(F)F)ccc1Cl)S(C)(=O)=O	CYP2C19 inhib 58
